Experimental data reported in ChEMBL document CHEMBL1914423, “New imidazo[2,1-b]thiazole derivatives: synthesis, in vitro anticancer evaluation, and in silico studies” (Eur J Med Chem, 2011).

What was measured:
[1] = system: M14; assay: Antiproliferative activity against human M14 cells after 48 hrs by MTT assay; type: functional, cell-based; details: M14, 48 h
[2] = system: A498; assay: Anticancer activity against human A498 cells after 48 hrs by SRB assay; type: functional; details: A498, 48 h
In short: (§1)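 NCI five-dose screen. Cells in RPMI 1640 with 5% FBS and 2 mM L-glutamine, seeded at 5000–40,000 cells/well according to doubling time, then pre-incubated 24 h at 37 °C in 5% CO2. Drugs dissolved in DMSO, five concentrations by 10-fold or 1/2-log dilution. Cells fixed with TCA, SRB-stained, A515 read. IC50 solved from [(Ti−Tz)/(C−Tz)]×100 = 50.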

[3] = system: MCF7; assay: Anticancer activity against human MCF7 cells after 48 hrs by SRB assay; type: functional; details: MCF7, 48 h; in short: as §1
[4] = system: NCI/ADR-RES; assay: Anticancer activity against human NCI/ADR-RES cells after 48 hrs by SRB assay; type: functional
[5] = system: COLO 205; assay: Anticancer activity against human COLO205 cells after 48 hrs by SRB assay; type: functional; details: COLO 205, 48 h; in short: as §1
[6] = system: HCC 2998; assay: Anticancer activity against human HCC2998 cells after 48 hrs by SRB assay; type: functional; details: HCC 2998, 48 h; in short: as §1
[7] = system: LOX IMVI; assay: Antiproliferative activity against human LOXIMVI cells after 48 hrs by MTT assay; type: functional, cell-based
[8] = system: HOP-62; assay: Anticancer activity against human HOP62 cells after 48 hrs by SRB assay; type: functional; details: HOP-62, 48 h; in short: as §1
[9] = system: SN12C; assay: Anticancer activity against human SN12C cells after 48 hrs by SRB assay; type: functional
[10] = system: OVCAR-8; assay: Anticancer activity against human OVCAR8 cells after 48 hrs by SRB assay; type: functional; details: OVCAR-8, 48 h
[11] = system: TK-10; assay: Anticancer activity against human TK10 cells after 48 hrs by SRB assay; type: functional; details: TK-10, 48 h
In short: (§2)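 NCI-60 five-dose mode: cells in RPMI 1640 with 5% FBS and 2 mM glutamine, plated at 5000–40,000 cells/well, and preincubated 24 h, with time-zero plates TCA-fixed. Drug given at five concentrations (10-fold or ½-log serial dilutions). Cold TCA fixation 60 min at 4 °C, SRB stain, Tris solubilization, A515. IC50 taken where [(Ti−Tz)/(C−Tz)]×100 = 50.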

[12] = system: SK-MEL-28; assay: Anticancer activity against human SK-MEL-28 cells after 48 hrs by SRB assay; type: functional; details: SK-MEL-28, 48 h
[13] = system: LOX IMVI; assay: Anticancer activity against human LOXIMVI cells after 48 hrs by SRB assay; type: functional; in short: as §1
[14] = system: HCT-116; assay: Anticancer activity against human HCT116 cells after 48 hrs by SRB assay; type: functional; details: HCT-116, 48 h; in short: as §1
[15] = system: ACHN; assay: Anticancer activity against human ACHN cells after 48 hrs by SRB assay; type: functional; in short: as §1
[16] = system: OVCAR-3; assay: Anticancer activity against human OVCAR3 cells after 48 hrs by SRB assay; type: functional; details: OVCAR-3, 48 h
[17] = system: U-251; assay: Anticancer activity against human U251 cells after 48 hrs by SRB assay; type: functional; details: U-251, 48 h; in short: as §2
[18] = system: UO-31; assay: Anticancer activity against human UO31 cells after 48 hrs by SRB assay; type: functional; details: UO-31, 48 h; in short: as §2
[19] = system: HOP-92; assay: Anticancer activity against human HOP92 cells after 48 hrs by SRB assay; type: functional; details: HOP-92, 48 h; in short: as §1
[20] = system: A549; assay: Anticancer activity against human A549 cells after 48 hrs by SRB assay; type: functional; details: A549, 48 h; in short: as §1
[21] = system: SR; assay: Anticancer activity against human SR cells after 48 hrs by SRB assay; type: functional; in short: as §2
[22] = Anticancer activity against human Hs 578T cells after 48 hrs by SRB assay; type: functional; in short: as §1
[23] = system: Malme-3M; assay: Anticancer activity against human MALME-3M cells after 48 hrs by SRB assay; type: functional; in short: as §1
[24] = system: SNB-75; assay: Anticancer activity against human SNB75 cells after 48 hrs by SRB assay; type: functional; details: SNB-75, 48 h
[25] = system: RPMI-8226; assay: Anticancer activity against human RPMI8226 cells after 48 hrs by SRB assay; type: functional; details: RPMI-8226, 48 h
[26] = system: NCI-H522; assay: Anticancer activity against human NCI-H522 cells after 48 hrs by SRB assay; type: functional; details: NCI-H522, 48 h
[27] = system: DU-145; assay: Anticancer activity against human DU145 cells after 48 hrs by SRB assay; type: functional; details: DU-145, 48 h; in short: as §1
[28] = system: SF-295; assay: Anticancer activity against human SF295 cells after 48 hrs by SRB assay; type: functional; details: SF-295, 48 h
[29] = system: CAKI-1; assay: Anticancer activity against human Caki1 cells after 48 hrs by SRB assay; type: functional; details: CAKI-1, 48 h; in short: as §1
[30] = system: UACC-257; assay: Anticancer activity against human UACC257 cells after 48 hrs by SRB assay; type: functional; details: UACC-257, 48 h; in short: as §2
[31] = system: SW-620; assay: Anticancer activity against human SW620 cells after 48 hrs by SRB assay; type: functional; details: SW-620, 48 h; in short: as §2
[32] = read-out: LC50 (the source's name)

Compound O=C(NCCNc1nccc(-c2c(-c3cccc(O)c3)nc3sccn23)n1)c1ccccc1 has an IC50 [1] of 0.434 µM, a GI50 [2] of 3.68 µM and a TGI [2] of 19.3 µM. The CC50 [2, 32] was 58 µM, the GI50 [3] was 3.24 µM and the TGI [3] was 14.9 µM. For the same compound, the CC50 [3, 32] was 46.5 µM, the GI50 [4] was 34.8 µM and the TGI [4] was greater than 100 µM. The CC50 [4, 32] was greater than 100 µM, the GI50 [5] was 3.99 µM and the TGI [5] was 23.8 µM. The CC50 [5, 32] was greater than 100 µM, the GI50 [6] was 13.8 µM and the TGI [6] was 31.2 µM. The CC50 [6, 32] was 70.3 µM, the IC50 [7] was 3.22 µM and the GI50 [8] was 23.5 µM. The TGI [8] was 94.2 µM, the GI50 [9] was 9.04 µM and the TGI [9] was 38.4 µM. The CC50 [9, 32] was greater than 100 µM, the GI50 [10] was 11.1 µM and the TGI [10] was 78.8 µM. For the same compound, the CC50 [10, 32] was greater than 100 µM, the GI50 [11] was 11.7 µM and the TGI [11] was 37.1 µM. For the same compound, the CC50 [11, 32] was greater than 100 µM, the GI50 [12] was 0.336 µM and the TGI [12] was 99.1 µM. The CC50 [12, 32] was greater than 100 µM, the GI50 [13] was 3.22 µM and the TGI [13] was 17.8 µM. For the same compound, the CC50 [13, 32] was 80.2 µM, the GI50 [14] was 4.82 µM and the TGI [14] was 17.5 µM. The CC50 [14, 32] was 49.6 µM, the GI50 [15] was 6.43 µM and the TGI [15] was 34.9 µM. It also gave a CC50 [15, 32] greater than 100 µM, a GI50 [16] of 12.3 µM and a TGI [16] of 64.8 µM. For the same compound, the CC50 [16, 32] was greater than 100 µM, the GI50 [17] was 17.9 µM and the TGI [17] was greater than 100 µM. It also gave a CC50 [17, 32] greater than 100 µM, a GI50 [18] of 12.2 µM and a TGI [18] of 88.7 µM. The CC50 [18, 32] was greater than 100 µM, the GI50 [19] was 2.22 µM and the TGI [19] was 33.2 µM. For the same compound, the CC50 [19, 32] was greater than 100 µM, the GI50 [20] was 9.21 µM and the TGI [20] was 46.5 µM. The GI50 [21] was 5.68 µM, the TGI [21] was 50 µM and the CC50 [21, 32] was greater than 100 µM. The GI50 [22] was 4.86 µM, the TGI [22] was 38.3 µM and the CC50 [22, 32] was greater than 100 µM. The GI50 [23] was 0.205 µM, the CC50 [23, 32] was greater than 100 µM and the GI50 [24] was 3.27 µM. The TGI [24] was 28.1 µM, the CC50 [24, 32] was greater than 100 µM and the GI50 [25] was 6.97 µM. The TGI [25] was 25.3 µM, the GI50 [26] was 5.76 µM and the TGI [26] was 25.5 µM. The CC50 [26, 32] was 93.9 µM, the GI50 [27] was 19.7 µM and the TGI [27] was 68.7 µM. It also gave a CC50 [27, 32] greater than 100 µM, a GI50 [28] of 12.9 µM and a TGI [28] of 38 µM. It also gave a CC50 [28, 32] greater than 100 µM, a GI50 [29] of 5.92 µM and a TGI [29] of 29.6 µM. It also gave a CC50 [29, 32] greater than 100 µM, a GI50 [30] of 0.489 µM and a TGI [30] of 18.5 µM. The CC50 [30, 32] was greater than 100 µM, the GI50 [31] was 18 µM and the TGI [31] was 79.4 µM. For the same compound, the CC50 [31, 32] was greater than 100 µM.
